Entries after “also recorded” stand apart in the source; their conditions may differ. Like-named read-outs stand apart in the source and are kept apart here.
Legend:
[1] = target: T1, recombinant murine iNOS (Mus musculus, UniProt P29477); assay: Irreversible inhibition kinetics; format: biochemical; details: for Inactivation (irreversible inhibition) of iNOS: qualitative; for Ki: Kitz and Wilson
[2] = target: T1, recombinant murine iNOS; assay: Determination of substrate activity; format: biochemical; details: up to 2 mM
Method in brief: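 Recombinant murine iNOS expressed in E. coli. NO output is read as oxyhemoglobin oxidised to metHb, by absorbance change at 401 nm over the first 60 s at 37 °C. The mix holds NADPH 100 µM, oxyHb 0.125 mg/mL and tetrahydrobiopterin 10 µM in 100 mM Hepes pH 7.4. Test compound is tested up to 2 mM. The reaction starts on adding enzyme.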

[3] = target: T1, recombinant murine iNOS; assay: HPLC / LC/MS of amino acid metabolites from inactivation mixtures; format: biochemical; details: OPA/MCE derivatization HPLC
Method in brief: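 E. coli-expressed murine iNOS is incubated with test compound (2 mM stock), NADPH (39 mM stock), H4B (8 mM stock), catalase and glycerol in Hepes 100 mM pH 7.4 for 3 h at 37 °C. Aliquots are derivatised with o-phthalaldehyde/2-mercaptoethanol (20:1 v/v). Separation is C18 reversed-phase HPLC, 50 mM sodium acetate pH 5.9 to 80% methanol gradient, 1.0 mL/min, detection at 340 nm.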

[4] = target: iNOS dimer (Mus musculus, UniProt P29477); assay: LT-PAGE assay of iNOS dimer/monomer after inactivation; format: biochemical, murine; details: native iNOS control 65 ± 5
[5] = target: T2, iNOS heme cofactor (Mus musculus, UniProt P29477); assay: HPLC and LC/MS determination of heme and biliverdin after treatment of iNOS; format: biochemical, murine; details: for Biliverdin formation: HPLC with UV or MS detection; for Heme loss: qualitative
Method in brief: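 After iNOS treatment with test compound, biliverdin is analysed by LC/MS with diode-array detection at 401 nm. Column is C18 reversed-phase, with water and acetonitrile each containing 0.1% TFA, at 1.0 mL/min. Solvent B rises linearly from 40% to 60% over 10 min, then returns to 40% within 2 min and holds 3 min.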

[6] = test system: NOS; details: cited from earlier work
[7] = target: T1, recombinant murine iNOS; details: cited from earlier work
[8] = target: T2, iNOS heme cofactor; details: LC-electrospray MS and HPLC; cited from earlier work
[9] = target: T1, recombinant murine iNOS; assay: Hemoglobin assay for iNOS activity; format: biochemical; details: different concentrations of inhibitor and L-arginine

T1 sequence (P29477 whole entry): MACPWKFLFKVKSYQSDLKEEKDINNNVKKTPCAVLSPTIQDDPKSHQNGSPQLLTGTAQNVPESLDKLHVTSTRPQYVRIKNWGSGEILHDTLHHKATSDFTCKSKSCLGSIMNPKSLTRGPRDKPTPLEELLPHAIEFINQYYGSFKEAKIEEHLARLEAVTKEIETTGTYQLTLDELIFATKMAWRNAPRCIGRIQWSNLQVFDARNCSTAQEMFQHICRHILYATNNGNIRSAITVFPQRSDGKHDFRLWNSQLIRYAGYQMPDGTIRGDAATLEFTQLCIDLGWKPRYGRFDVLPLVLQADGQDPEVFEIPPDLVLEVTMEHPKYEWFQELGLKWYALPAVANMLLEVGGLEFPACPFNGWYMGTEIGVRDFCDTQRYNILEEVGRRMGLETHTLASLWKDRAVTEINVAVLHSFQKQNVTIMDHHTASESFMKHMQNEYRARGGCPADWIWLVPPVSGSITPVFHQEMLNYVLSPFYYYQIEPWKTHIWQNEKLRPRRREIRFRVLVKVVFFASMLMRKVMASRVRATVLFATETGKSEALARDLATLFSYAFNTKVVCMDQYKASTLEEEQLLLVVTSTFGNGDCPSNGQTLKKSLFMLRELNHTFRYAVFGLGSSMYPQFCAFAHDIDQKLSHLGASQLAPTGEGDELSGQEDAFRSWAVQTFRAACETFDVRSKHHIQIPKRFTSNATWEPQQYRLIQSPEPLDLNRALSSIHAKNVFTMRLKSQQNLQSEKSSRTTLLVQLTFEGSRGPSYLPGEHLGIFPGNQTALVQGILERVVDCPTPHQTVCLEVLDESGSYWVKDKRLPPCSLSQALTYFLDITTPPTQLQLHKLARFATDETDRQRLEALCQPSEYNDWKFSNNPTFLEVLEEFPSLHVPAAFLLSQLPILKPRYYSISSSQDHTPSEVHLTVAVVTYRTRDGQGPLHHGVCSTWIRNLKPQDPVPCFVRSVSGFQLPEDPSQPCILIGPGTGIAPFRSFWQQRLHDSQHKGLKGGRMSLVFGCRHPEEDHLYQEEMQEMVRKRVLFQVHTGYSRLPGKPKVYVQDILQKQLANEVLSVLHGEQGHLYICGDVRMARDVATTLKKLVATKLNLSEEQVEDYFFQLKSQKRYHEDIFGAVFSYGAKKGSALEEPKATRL

## [2H]C([2H])([2H])C([2H])([2H])C(=N)NCCC[C@H](N)C(=O)O [Compound 26, (S)-2-amino-5-(propanimidamido-2,2,3,3,3-d5)pentanoic acid]
[1]
  kinact: 0.073 min⁻¹
  kinact/KI: 4.42 M⁻¹ s⁻¹
  Inactivation (irreversible inhibition) of iNOS: inactivated iNOS
[1]; 8 versus 26
  H/D ratio of KI: 0.884 ± 0.068

## CCC(=N)NCCC[C@H](N)C(=O)O [Compound 8]
[2]
  Substrate activity (NO generation / products): no nitric oxide was formed
[1]; iNOS inactivation
  kinact/KI: 5.17 ± 0.467 M⁻¹ s⁻¹
  Ki: 243 ± 31.4 µM
[1]; iNOS inactivation, 37 °C
  kinact: 0.0743 ± 0.0073 min⁻¹
[1]
  Inactivation (irreversible inhibition) of iNOS: inactivators; also recorded: irreversible inhibitors; also recorded: weak irreversible inhibition; also recorded: time-, concentration-, and NADPH-dependent inhibitor
[3]
  Metabolites from inactivation of iNOS: none was detected; also recorded: no 22 was observed
[4]
  % iNOS Dimer remaining after inactivation: 46 ± 2%
[5]
  Heme lost by incubation with iNOS: < 5%
  Biliverdin formation: No apparent heme loss or biliverdin formation; also recorded: no biliverdin could be detected
  Heme loss: No apparent heme loss

## CN=C(NC)NCCCC(N)C(=O)O (stereo not shown) [Compound 6a, N^ω, N^ωω-dimethylarginine]
[6]
  NOS inhibition: endogenous NOS inhibitor

## CC(=N)NCCC[C@H](N)C(=O)O [Compound 4, N^5-(1-iminoethyl)-L-ornithine]
[7]
  Inactivation of iNOS: time-, concentration-, and NADPH-dependent iNOS inactivator
[8]
  Conversion of active site heme in iNOS to biliverdin: convert the active site heme in iNOS to biliverdin IXα
[4]
  % iNOS Dimer remaining after inactivation: 51 ± 4%
[9]
  Inhibition type: competitive

## CC(C)C(=N)NCCC[C@H](N)C(=O)O [Compound 10]
[1]
  Inactivation (irreversible inhibition) of iNOS: No inactivation was observed

## CCCC(=N)NCCC[C@H](N)C(=O)O [Compound 9]
[2]
  Substrate activity (NO generation / products): no nitric oxide was formed
[1]; iNOS inactivation
  kinact/KI: 3.3 ± 0.16 M⁻¹ s⁻¹
  Ki: 674 ± 80 µM
[1]; iNOS inactivation, 37 °C
  kinact: 0.131 ± 0.0095 min⁻¹
[1]
  Inactivation (irreversible inhibition) of iNOS: inactivators; also recorded: irreversible inhibitors; also recorded: weak irreversible inhibition
[3]
  Metabolites from inactivation of iNOS: none was detected
[4]
  % iNOS Dimer remaining after inactivation: 47 ± 5%
[5]
  Heme lost by incubation with iNOS: < 5%
  Biliverdin formation: No apparent heme loss or biliverdin formation; also recorded: no biliverdin could be detected
  Heme loss: No apparent heme loss

## CN=C(NC)NCCCC(N)C(=O)O (stereo not shown) [Compound 6b, N^ω,N’^ω-dimethylarginine]
[6]
  NOS inhibition: inactive

## CC(=N)NCc1cccc(CN)c1 [Compound 1400W, N-(3-(aminomethyl)benzyl)acetamidine]
[8]
  Conversion of active site heme in iNOS to biliverdin: convert the active site heme in iNOS to biliverdin IXα

## N=CNCCC[C@H](N)C(=O)O [Compound 7]
[2]
  Substrate activity (NO generation / products): does not act as a substrate
[1]
  Inactivation (irreversible inhibition) of iNOS: does not act as a substrate or as an inactivator; also recorded: did not inactivate iNOS
